Test results as given in ChEMBL document CHEMBL2417369, “Synthesis and evaluation of heteroaryl substituted diazaspirocycles as scaffolds to probe the ATP-binding site of protein kinases” (Bioorg Med Chem, 2013).

How the values were obtained:
[1] = biological target: Tyrosine-protein kinase Lck (Homo sapiens, UniProt P06239); assay: Inhibition of LCK (unknown origin) at 30 uM by microfluidic mobility shift assay relative to control
In short: (§1)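 Single-point screen in a 24-enzyme kinase panel using a microfluidic assay. Each compound was tested at […] with ATP at roughly the Km for each enzyme. The pan-AGC inhibitor H-89 served as an internal control on every plate.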

Homo sapiens = species: Homo sapiens; assay: Inhibition of PKA (unknown origin) at 30 uM by microfluidic mobility shift assay relative to control; in short: as §1
[2] = biological target: Tyrosine-protein kinase Lyn (Homo sapiens, UniProt P07948); assay: Inhibition of LYN (unknown origin) at 30 uM by microfluidic mobility shift assay relative to control; in short: as §1
Chain of Tyrosine-protein kinase Lyn (P07948 2-512 limits assumed): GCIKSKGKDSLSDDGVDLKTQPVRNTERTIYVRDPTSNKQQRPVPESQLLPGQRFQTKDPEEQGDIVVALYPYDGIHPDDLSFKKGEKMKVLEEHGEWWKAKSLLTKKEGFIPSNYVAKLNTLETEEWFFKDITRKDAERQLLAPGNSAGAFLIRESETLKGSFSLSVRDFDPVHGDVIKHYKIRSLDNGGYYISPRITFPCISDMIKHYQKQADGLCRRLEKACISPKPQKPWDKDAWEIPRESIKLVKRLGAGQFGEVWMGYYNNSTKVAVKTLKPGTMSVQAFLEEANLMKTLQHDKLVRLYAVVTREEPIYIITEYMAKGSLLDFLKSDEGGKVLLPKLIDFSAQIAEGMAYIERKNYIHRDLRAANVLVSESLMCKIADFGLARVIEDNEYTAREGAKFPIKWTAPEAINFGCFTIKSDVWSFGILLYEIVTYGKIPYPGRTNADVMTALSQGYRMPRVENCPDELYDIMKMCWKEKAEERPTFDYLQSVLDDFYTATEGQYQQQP

[3] = biological target: Proto-oncogene tyrosine-protein kinase Src (Homo sapiens, UniProt P12931); assay: Inhibition of SRC (unknown origin) at 30 uM by microfluidic mobility shift assay relative to control; in short: as §1
Chain of Proto-oncogene tyrosine-protein kinase Src (P12931 2-536 limits assumed): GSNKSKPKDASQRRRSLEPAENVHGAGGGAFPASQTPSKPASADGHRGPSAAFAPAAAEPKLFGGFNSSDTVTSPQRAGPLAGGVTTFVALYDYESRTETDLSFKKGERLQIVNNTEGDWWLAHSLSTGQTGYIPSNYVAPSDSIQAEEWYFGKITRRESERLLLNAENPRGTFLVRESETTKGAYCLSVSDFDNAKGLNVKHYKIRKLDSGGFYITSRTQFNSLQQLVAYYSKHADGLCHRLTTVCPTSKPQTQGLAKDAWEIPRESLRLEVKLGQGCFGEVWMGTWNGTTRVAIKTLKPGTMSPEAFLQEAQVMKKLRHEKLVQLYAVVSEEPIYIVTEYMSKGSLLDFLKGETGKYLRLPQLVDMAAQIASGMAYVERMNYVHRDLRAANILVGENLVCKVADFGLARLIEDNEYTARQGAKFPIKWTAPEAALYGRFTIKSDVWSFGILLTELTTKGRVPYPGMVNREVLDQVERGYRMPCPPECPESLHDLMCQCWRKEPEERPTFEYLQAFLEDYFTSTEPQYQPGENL

[4] = biological target: Tyrosine-protein kinase Fyn (Homo sapiens, UniProt P06241); assay: Inhibition of FYN (unknown origin) at 30 uM by microfluidic mobility shift assay relative to control; in short: as §1
Chain of Tyrosine-protein kinase Fyn (P06241 2-537 limits assumed): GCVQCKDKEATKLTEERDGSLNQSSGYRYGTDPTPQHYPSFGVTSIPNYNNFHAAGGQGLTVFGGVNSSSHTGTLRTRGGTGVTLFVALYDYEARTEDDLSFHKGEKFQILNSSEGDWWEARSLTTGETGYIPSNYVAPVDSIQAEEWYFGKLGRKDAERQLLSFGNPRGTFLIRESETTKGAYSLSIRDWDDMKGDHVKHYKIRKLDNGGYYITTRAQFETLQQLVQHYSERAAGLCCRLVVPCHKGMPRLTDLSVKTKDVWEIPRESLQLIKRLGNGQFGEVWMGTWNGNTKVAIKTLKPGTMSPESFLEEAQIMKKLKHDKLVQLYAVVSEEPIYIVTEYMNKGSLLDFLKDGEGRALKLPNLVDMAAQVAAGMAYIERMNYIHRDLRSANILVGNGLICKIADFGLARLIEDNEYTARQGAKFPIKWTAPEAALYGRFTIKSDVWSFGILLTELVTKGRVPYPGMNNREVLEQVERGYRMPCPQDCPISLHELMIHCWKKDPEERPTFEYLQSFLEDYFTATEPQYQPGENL

[5] = biological target: Protein kinase C (PKC) (Homo sapiens) (UniProt O94806+P41743+P17252+P05129+Q05655+P05771+Q05513+Q02156+P24723+Q15139+Q04759); assay: Inhibition of PKC (unknown origin) at 30 uM by microfluidic mobility shift assay relative to control; in short: as §1
[6] = biological target: Insulin receptor (Homo sapiens) (UniProt P06213); assay: Inhibition of INSR (unknown origin) at 30 uM by microfluidic mobility shift assay relative to control; in short: as §1
Chain of Insulin receptor (Homo sapiens) (P06213 28-758 limits assumed): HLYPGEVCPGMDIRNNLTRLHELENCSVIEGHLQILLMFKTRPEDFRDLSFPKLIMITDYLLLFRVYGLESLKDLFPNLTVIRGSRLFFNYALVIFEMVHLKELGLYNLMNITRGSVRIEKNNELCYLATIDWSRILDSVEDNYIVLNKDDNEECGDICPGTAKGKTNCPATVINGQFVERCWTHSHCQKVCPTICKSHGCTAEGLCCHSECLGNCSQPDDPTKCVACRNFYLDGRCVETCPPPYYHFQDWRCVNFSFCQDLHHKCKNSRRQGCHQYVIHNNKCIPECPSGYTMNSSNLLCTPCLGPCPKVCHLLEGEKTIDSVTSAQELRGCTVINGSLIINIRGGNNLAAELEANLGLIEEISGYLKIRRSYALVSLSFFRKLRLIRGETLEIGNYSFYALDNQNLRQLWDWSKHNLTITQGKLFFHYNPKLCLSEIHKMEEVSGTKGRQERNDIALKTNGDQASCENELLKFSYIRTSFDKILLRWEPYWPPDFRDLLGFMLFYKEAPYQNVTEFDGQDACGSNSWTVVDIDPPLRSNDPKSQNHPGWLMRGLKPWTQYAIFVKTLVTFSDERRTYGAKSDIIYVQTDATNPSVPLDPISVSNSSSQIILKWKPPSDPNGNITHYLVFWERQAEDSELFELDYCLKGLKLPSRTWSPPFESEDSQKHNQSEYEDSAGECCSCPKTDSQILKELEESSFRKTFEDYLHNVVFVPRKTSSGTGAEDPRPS
Chain of Insulin receptor (Homo sapiens) (P06213 763-1382 limits assumed): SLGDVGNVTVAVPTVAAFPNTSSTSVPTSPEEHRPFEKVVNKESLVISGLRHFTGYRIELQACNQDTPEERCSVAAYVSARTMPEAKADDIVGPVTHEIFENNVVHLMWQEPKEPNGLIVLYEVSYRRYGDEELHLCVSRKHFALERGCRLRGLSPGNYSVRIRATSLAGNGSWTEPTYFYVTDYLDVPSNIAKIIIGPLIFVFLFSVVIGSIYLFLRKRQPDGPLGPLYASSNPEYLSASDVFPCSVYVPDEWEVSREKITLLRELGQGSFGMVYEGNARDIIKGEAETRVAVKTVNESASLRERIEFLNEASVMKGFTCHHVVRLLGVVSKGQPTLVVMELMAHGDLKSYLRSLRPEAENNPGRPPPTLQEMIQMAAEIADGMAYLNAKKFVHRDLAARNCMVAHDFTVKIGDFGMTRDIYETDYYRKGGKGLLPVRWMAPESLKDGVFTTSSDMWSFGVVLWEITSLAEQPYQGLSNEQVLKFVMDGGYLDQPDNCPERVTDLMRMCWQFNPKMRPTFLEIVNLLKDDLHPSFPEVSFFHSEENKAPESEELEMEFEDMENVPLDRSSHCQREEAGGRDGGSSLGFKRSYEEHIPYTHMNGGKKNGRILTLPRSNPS

Chain of Tyrosine-protein kinase Lck (P06239 2-509 limits assumed): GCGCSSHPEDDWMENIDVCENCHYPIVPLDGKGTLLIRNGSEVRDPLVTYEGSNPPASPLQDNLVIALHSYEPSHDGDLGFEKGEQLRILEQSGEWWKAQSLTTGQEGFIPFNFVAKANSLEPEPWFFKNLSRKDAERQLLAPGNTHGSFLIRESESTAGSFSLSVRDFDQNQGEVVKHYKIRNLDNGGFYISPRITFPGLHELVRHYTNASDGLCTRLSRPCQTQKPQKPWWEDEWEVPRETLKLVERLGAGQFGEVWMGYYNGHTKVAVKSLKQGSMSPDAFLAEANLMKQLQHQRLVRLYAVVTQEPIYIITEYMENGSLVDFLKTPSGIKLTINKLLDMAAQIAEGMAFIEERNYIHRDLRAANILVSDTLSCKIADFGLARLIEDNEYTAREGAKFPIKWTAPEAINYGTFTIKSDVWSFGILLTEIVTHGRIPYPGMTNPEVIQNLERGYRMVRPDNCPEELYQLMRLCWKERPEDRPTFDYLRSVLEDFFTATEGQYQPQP

O=S(=O)(NCCNC/C=C/c1ccc(Br)cc1)c1cccc2cnccc12 showed an inhibition [1] of 22%, an inhibition (Homo sapiens) of 100% and an inhibition [2] of 50%. For the same molecule, the inhibition [3] was 4%, the inhibition [4] was 14% and the inhibition [5] was 64%. It also gave an inhibition [6] of 29%.
